Data set [1] relates to SH-SY5Y. As to the kind of experiment: Neuroprotective activity against NMDA-induced cell damage in human SH-SY5Y cells assessed as cell viability at 100 uM preincubated for 6 hrs followed by NMDA addition and measured after 30 mins by MTT assay (reference value: 58.7 +/- 2.3%).
Data set [2] is described as follows: Half life in human liver microsomes at 10 uM preincubated for 10 mins followed by NADPH addition and measured up to 60 mins. The format is ADME, microsome. The method in brief: (§1)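 Human liver microsomes were incubated for 60 min with an NADPH regenerating system to derive T1/2 and CL (µL/min/mg). A no-cofactor sample, with buffer replacing NADPH, was run alongside over 60 min to give % parent remaining.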
On the technique in general: Microsomes from liver hold many membrane-bound enzymes, among them those of drug oxidation.

In data set [3] the test system is SH-SY5Y. As to the kind of experiment: Down regulation of NMDA-induced NR2B level in human SH-SY5Y cells at 0.1 to 10 uM preincubated for 6 hrs followed by NMDA addition and measured after 30 mins by Western blot analysis. It counts as functional, cell-based. The method in brief: (§2)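 SH-SY5Y lysates were analysed by Western blot for NR2B expression and for p-ERK1/2 relative to total ERK. Data are means ± S.E.M., n = 3, compared against control and NMDA-treated groups.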
Background: Immunoblotting shows a protein as a band on a membrane.

The nature of data set [4]: Metabolic stability in human liver microsomes assessed as parent compound remaining at 10 uM after 60 mins in absence of NADPH. The conditions noted are these: read-out: Stability. It counts as ADME, microsome. The method in brief: as §1
For data set [5], the target named is Glutamate receptor ionotropic, NMDA 2B (Homo sapiens) (UniProt Q13224). As to the kind of experiment: Antagonist activity at NR2B NMDA receptor in human SH-SY5Y cells assessed as inhibition of NMDA-induced decrease in ERK1/2 phosphorylation at 0.1 to 10 uM preincubated for 6 hrs followed by NMDA addition and measured after 30 mins by Western blot analysis. It counts as cell-based. An outline of the steps:
as §2

Data set [6] concerns SH-SY5Y. As to the kind of experiment: Neuroprotective activity against NMDA-induced cell damage in human SH-SY5Y cells assessed as cell viability at 0.1 uM preincubated for 6 hrs followed by NMDA addition and measured after 30 mins by MTT assay (reference value: 58.7 +/- 2.3%). It counts as functional. The conditions noted are these: read-out: Activity.
In data set [7] the target is Glutamate receptor ionotropic, NMDA 2B (Homo sapiens) (UniProt Q13224). Briefly: Antagonist activity at NR2B NMDA receptor in human SH-SY5Y cells assessed as inhibition of NMDA-induced intracellular Ca2+ influx at 10 uM incubated for 3 hrs prior to fluo-3AM dye addition for 30 mins followed by NMDA addition and measured every 5 secs by laser scanning confocal microscopic analysis. It counts as cell-based. An outline of the steps:
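SH-SY5Y cells were loaded with fluo-3 AM, and cytoplasmic Ca²⁺ was followed as green fluorescence by laser scanning confocal microscopy over time. NMDA was added at 2 mM final to cells with or without compound pretreatment; n = 9 cells per group.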

Data set [8] can be described thus: Clearance in human liver microsomes at 10 uM preincubated for 10 mins followed by NADPH addition and measured up to 60 mins. It counts as ADME, microsome. The conditions noted are these: read-out: CLH. An outline of the steps: as §1
Data set [9] deals with SH-SY5Y. As to the kind of experiment: Neuroprotective activity against NMDA-induced cell damage in human SH-SY5Y cells assessed as cell viability at 10 uM preincubated for 6 hrs followed by NMDA addition and measured after 30 mins by MTT assay (reference value: 58.7 +/- 2.3%). It counts as functional. As to conditions: read-out: Activity. A general note: Formazan colour is commonly taken as a measure of viable cells.

The test system of data set [10] is SH-SY5Y. As to the kind of experiment: Neuroprotective activity against NMDA-induced cell damage in human SH-SY5Y cells assessed as cell viability at 1 uM preincubated for 6 hrs followed by NMDA addition and measured after 30 mins by MTT assay (reference value: 58.7 +/- 2.3%). It counts as functional. As to conditions: read-out: Activity.

Molecules are shown by their SMILES. Active and inactive are the calls of the source.

Chain of Glutamate receptor ionotropic, NMDA 2B (Homo sapiens) (Q13224 27-1484 limits assumed): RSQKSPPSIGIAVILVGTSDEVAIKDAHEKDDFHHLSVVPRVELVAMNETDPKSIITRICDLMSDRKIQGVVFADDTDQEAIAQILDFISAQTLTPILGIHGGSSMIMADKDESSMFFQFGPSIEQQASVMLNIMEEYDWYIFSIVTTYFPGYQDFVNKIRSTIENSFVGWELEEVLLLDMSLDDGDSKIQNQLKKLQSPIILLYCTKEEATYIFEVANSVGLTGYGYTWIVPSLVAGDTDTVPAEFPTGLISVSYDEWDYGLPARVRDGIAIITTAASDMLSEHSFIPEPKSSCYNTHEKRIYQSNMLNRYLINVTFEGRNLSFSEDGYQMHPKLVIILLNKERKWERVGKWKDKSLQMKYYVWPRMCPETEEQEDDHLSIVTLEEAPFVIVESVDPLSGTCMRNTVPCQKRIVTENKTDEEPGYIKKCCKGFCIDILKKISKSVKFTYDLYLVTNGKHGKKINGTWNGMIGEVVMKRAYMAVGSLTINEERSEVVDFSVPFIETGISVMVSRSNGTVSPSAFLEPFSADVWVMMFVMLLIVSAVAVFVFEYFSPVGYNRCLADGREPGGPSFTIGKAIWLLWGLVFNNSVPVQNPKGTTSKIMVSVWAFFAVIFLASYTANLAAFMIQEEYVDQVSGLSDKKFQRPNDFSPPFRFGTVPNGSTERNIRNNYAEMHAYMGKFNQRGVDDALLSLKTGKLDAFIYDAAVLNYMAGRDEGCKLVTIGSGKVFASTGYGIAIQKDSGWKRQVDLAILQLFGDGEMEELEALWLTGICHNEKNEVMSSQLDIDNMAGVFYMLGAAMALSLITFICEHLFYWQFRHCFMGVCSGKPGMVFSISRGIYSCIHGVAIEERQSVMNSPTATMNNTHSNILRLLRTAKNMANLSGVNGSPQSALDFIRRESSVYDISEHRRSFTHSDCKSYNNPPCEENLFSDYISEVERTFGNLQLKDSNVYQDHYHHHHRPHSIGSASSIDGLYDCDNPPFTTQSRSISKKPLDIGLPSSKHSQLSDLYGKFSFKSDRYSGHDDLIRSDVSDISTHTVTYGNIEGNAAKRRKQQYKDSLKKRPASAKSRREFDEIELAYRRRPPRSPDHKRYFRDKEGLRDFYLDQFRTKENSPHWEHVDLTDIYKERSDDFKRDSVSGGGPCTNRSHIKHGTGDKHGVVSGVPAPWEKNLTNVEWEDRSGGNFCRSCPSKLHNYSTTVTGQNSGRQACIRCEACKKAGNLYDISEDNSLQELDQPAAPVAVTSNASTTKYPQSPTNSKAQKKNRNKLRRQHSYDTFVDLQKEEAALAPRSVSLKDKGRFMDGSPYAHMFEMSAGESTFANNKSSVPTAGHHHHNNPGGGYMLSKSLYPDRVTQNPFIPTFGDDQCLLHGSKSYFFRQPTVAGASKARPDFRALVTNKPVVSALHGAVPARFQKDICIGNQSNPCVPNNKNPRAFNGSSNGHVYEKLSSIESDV

For orientation: half-life means the time needed for the level to fall by half in the phase considered. In the case of `O=C(NCCc1ccc(O)cc1)[C@@H]1CCC2=Nc3ccc(Br)cc3CN21`, the Activity in the data set with SH-SY5Y [1] was 78.6%. This molecule also yielded a half-life at 10 µM in data set [2] of 29.9 min. For the same molecule, in the data set on SH-SY5Y [3], the outcome was Active. In addition, in data set [4], the remaining at 1 h, 10 µM came out at 99.3%. The inhibition result in [5] and in data set [7] was “Active” throughout. The viability at 0.1 µM in the data set with SH-SY5Y [6] came to 75.8%. Moreover, in [8], the microsomal CLint at 10 µM is 46.3 µL/min/mg. Also, in the data set with SH-SY5Y [9], the viability at 10 µM stood at 84.4%. Also, the viability at 1 µM in the data set on SH-SY5Y [10] stood at 80%.

The record behind these values is ChEMBL document CHEMBL4229377, “Design, synthesis and bioevaluation of 1,2,3,9-tetrahydropyrrolo[2,1-b]quinazoline-1-carboxylic acid derivatives as potent neuroprotective agents” (Eur J Med Chem, 2018).
